Measured values as given in ChEMBL document CHEMBL1136992, “Further studies at neuropeptide s position 5: discovery of novel neuropeptide S receptor antagonists” (J Med Chem, 2009).
The source made the active and inactive calls. The rule behind the calls is not given here. Square brackets hold non-standard residues; d marks the D form. Peptide text beside a SMILES is read from it. dTle = CC(C)(C)[C@@H](N)C(=O)O

Tests used:
Nociceptin receptor = Nociceptin receptor (Homo sapiens, UniProt P41146); test: Antagonist activity at human recombinant NOP receptor expressed in CHO cells coexpressing alphaqi5 assessed as inhibition of N/OFQ-induced intracellular calcium mobilization; format: functional, cell-based
Sequence of Nociceptin receptor (P41146 whole entry): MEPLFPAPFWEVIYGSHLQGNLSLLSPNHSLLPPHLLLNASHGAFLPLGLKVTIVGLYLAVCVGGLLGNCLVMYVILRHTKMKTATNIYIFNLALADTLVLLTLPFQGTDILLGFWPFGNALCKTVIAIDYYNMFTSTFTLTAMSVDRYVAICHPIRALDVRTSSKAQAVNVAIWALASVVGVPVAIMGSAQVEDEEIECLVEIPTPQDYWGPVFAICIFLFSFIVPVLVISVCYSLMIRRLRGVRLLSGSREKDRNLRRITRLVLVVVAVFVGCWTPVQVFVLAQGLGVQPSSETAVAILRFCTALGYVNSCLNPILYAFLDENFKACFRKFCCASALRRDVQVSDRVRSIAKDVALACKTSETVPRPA

[1] = biological target: Proteinase-activated receptor 2 (Homo sapiens) (UniProt P55085); test: Antagonist activity at human recombinant PAR2 expressed in A549 cells assessed as inhibition of SLIGKV-NH2-induced intracellular calcium mobilization at up to 10 uM; format: functional, cell-based
[2] = biological target: T1, Neuropeptide S receptor (Mus musculus) (UniProt Q8BZP8); test: Antagonist activity at mouse NPSR expressed in HEK293 cells assessed as inhibition of NPS-induced response by Schild analysis; format: functional, cell-based
T1 sequence (whole entry): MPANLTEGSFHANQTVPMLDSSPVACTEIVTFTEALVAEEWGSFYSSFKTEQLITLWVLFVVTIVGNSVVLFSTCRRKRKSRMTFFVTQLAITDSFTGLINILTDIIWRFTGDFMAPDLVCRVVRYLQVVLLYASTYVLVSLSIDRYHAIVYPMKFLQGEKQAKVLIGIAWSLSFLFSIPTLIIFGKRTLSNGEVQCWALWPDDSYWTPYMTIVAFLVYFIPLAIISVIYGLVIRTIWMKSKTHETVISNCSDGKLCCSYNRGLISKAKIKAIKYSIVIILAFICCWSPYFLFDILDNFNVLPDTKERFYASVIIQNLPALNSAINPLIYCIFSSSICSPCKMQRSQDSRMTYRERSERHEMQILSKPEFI
In short: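 Calcium mobilization in HEK293 cells stably expressing mouse NPSR, at 37 °C with three mixing cycles after antagonist injection. NPS concentration-response curves were run without and with antagonist at 0.1-10 µM, and pKB with 95% confidence limits was derived from the curve shifts. Mean ± SEM of four separate experiments in duplicate.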

[3] = biological target: T2, Delta-type opioid receptor (Homo sapiens, UniProt P41143); test: Antagonist activity at human recombinant delta opioid receptor expressed in CHO cells coexpressing alphaqi5 assessed as inhibition of DPDPE-induced intracellular calcium mobilization; format: functional, cell-based
T2 sequence (P41143 whole entry): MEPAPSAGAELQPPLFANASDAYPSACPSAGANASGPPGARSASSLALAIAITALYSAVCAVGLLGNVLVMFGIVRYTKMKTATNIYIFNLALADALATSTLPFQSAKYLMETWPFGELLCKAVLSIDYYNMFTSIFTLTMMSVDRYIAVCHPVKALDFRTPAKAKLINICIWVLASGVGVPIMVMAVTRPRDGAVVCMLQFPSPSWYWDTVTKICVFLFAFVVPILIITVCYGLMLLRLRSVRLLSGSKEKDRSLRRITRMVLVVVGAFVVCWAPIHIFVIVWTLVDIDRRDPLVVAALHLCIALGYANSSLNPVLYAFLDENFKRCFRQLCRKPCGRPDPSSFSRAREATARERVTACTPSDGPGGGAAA
In short: (§1)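 Calcium mobilization in human receptor cells. NK-1, B2 and UT recombinant in CHO. MOP, DOP, KOP and NOP in CHO cells carrying chimeric Gαqi5. Native PAR2 in A549 cells. Mean ± SEM of three experiments in duplicate.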

[4] = biological target: T1, Neuropeptide S receptor (Mus musculus); test: Agonist activity at mouse NPSR expressed in HEK293 cells up to 10 uM by calcium mobilization assay; format: functional, cell-based
In short: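 HEK293 cells stably expressing mouse NPSR; intracellular calcium mobilization measured after peptide addition, concentration-response curves giving pEC50 and Emax as % over basal. Mean of at least four separate experiments performed in duplicate.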

Urotensin-2 receptor = biological target: T3, Urotensin-2 receptor (Homo sapiens, UniProt Q9UKP6); test: Antagonist activity at human recombinant urotensin 2 receptor expressed in CHO cells assessed as inhibition of urotensin 2-induced intracellular calcium mobilization; format: functional, cell-based
T3 sequence (Q9UKP6 whole entry): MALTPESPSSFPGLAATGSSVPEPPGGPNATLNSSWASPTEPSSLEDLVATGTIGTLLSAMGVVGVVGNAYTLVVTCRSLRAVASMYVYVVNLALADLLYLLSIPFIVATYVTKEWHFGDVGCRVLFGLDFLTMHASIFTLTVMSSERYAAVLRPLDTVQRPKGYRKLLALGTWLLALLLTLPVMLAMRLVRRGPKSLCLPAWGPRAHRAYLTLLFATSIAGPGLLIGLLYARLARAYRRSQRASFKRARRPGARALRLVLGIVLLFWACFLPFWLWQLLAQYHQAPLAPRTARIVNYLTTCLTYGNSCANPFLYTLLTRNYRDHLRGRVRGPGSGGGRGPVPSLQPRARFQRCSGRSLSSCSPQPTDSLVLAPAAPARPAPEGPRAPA

[5] = biological target: T4, B2 bradykinin receptor (Homo sapiens) (UniProt P30411); test: Antagonist activity at human recombinant bradykinin 2 receptor expressed in CHO cells assessed as inhibition of bradykinin-induced intracellular calcium mobilization at up to 10 uM; format: functional, cell-based
T4 sequence (whole entry): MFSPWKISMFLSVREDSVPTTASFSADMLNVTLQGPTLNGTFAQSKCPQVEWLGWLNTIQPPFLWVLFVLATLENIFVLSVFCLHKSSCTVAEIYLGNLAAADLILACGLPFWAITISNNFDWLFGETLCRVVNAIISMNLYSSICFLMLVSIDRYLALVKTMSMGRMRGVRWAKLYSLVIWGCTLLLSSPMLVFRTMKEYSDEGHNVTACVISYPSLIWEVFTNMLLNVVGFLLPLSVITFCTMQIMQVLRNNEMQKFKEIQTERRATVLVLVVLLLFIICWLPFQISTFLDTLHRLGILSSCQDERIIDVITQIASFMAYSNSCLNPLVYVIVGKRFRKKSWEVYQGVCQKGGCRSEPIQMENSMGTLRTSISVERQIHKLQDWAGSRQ
In short: (§2)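 Calcium mobilization in human receptor cells. NK-1, B2 and UT recombinant in CHO. MOP, DOP, KOP and NOP in CHO cells carrying chimeric Gαqi5. Native PAR2 in A549 cells. […] Mean ± SEM of three experiments in duplicate.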

[6] = biological target: T5, Kappa-type opioid receptor (Homo sapiens, UniProt P41145); test: Antagonist activity at human recombinant kappa opioid receptor expressed in CHO cells coexpressing alphaqi5 assessed as inhibition of dynorphin A-induced intracellular calcium mobilization; format: functional, cell-based; in short: as §1
T5 sequence (P41145 whole entry): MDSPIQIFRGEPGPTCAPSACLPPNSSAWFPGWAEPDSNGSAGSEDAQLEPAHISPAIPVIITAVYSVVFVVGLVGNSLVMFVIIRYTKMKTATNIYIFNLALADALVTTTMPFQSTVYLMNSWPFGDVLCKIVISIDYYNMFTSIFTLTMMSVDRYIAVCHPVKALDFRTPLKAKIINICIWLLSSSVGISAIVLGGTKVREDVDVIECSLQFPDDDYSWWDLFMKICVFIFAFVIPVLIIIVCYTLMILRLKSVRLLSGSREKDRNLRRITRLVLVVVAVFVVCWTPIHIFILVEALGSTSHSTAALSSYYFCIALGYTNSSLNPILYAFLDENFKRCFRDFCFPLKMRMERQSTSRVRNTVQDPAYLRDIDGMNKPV

[7] = biological target: T6, Proteinase-activated receptor 2 (Homo sapiens, UniProt P55085); test: Antagonist activity at human recombinant PAR2 expressed in A549 cells assessed as inhibition of SLIGKV-NH2-induced intracellular calcium mobilization; format: functional, cell-based
T6 sequence (P55085 whole entry): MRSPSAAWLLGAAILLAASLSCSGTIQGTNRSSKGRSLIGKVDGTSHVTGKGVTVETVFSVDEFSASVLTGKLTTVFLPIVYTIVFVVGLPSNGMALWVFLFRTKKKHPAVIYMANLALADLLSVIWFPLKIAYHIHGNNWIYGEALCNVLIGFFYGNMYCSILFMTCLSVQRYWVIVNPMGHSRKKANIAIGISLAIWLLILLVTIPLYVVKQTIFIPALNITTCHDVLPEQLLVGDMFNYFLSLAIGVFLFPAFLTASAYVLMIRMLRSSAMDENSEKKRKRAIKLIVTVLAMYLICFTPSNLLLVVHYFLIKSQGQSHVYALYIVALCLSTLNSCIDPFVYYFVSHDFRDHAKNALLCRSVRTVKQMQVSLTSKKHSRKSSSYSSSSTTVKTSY

B2 bradykinin receptor = biological target: T7, B2 bradykinin receptor (Homo sapiens, UniProt P30411); test: Antagonist activity at human recombinant bradykinin 2 receptor expressed in CHO cells assessed as inhibition of bradykinin-induced intracellular calcium mobilization; format: functional, cell-based; in short: as §1
T7 sequence (P30411 whole entry): T4 sequence (whole entry)

[8] = biological target: T1, Neuropeptide S receptor (Mus musculus); test: Antagonist activity at mouse NPSR expressed in HEK293 cells assessed as inhibition of NPS-induced increase in intracellular calcium mobilization by Schild analysis at room temperature; format: functional, cell-based
In short: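 Schild-type experiment in HEK293 cells expressing mouse NPSR by calcium mobilization, using NPS concentration-response curves with added antagonist, run under the earlier conditions without 37 °C and without post-injection mixing.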

Mu-type opioid receptor [9] = biological target: T8, Mu-type opioid receptor (Homo sapiens, UniProt P35372); test: Antagonist activity at human recombinant mu opioid receptor expressed in CHO cells coexpressing alphaqi5 assessed as inhibition of dermorphin-induced intracellular calcium mobilization; format: functional, cell-based
T8 sequence (P35372 whole entry): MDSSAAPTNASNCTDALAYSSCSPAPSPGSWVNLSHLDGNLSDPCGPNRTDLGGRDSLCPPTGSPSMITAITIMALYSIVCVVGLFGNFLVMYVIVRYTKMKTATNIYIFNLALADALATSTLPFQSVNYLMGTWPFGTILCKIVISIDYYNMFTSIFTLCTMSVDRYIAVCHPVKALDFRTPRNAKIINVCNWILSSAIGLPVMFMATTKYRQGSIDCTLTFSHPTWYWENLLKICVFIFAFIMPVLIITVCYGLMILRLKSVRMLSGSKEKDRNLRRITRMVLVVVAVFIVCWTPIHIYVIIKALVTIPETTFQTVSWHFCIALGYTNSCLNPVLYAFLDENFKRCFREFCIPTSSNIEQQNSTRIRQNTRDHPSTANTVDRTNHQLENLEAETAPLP

[10] = biological target: T1, Neuropeptide S receptor (Mus musculus); test: Antagonist activity at mouse NPSR expressed in HEK293 cells assessed as inhibition of NPS-induced response; format: functional, cell-based
In short: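 HEK293 cells stably expressing mouse NPSR, calcium mobilization. Inhibition response curves to test peptides against 30 nM NPS, run at 37 °C with three up-and-down mixing cycles right after antagonist injection to aid diffusion. Mean of at least four separate experiments performed in duplicate.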

[11] = biological target: T5, Kappa-type opioid receptor; test: Antagonist activity at human recombinant kappa opioid receptor expressed in CHO cells coexpressing alphaqi5 assessed as inhibition of dynorphin A-induced intracellular calcium mobilization at up to 10 uM; format: functional, cell-based; in short: as §2
Substance-P receptor = Substance-P receptor (Homo sapiens, UniProt P25103); test: Antagonist activity at human recombinant NK1 receptor expressed in CHO cells assessed as inhibition of substance P-induced intracellular calcium mobilization
Sequence of Substance-P receptor (P25103 whole entry): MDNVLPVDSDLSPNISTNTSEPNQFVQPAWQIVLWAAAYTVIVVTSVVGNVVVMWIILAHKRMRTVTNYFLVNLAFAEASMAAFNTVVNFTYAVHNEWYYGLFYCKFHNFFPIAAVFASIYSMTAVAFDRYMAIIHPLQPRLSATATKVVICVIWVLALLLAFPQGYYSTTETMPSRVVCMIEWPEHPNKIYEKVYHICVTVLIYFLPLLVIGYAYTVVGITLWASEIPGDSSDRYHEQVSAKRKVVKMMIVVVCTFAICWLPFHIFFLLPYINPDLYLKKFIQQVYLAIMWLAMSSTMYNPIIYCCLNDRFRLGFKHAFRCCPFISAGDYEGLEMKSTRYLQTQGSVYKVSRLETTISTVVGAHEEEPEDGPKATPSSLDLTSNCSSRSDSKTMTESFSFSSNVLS

[12] = biological target: T2, Delta-type opioid receptor; test: Antagonist activity at human recombinant delta opioid receptor expressed in CHO cells coexpressing alphaqi5 assessed as inhibition of DPDPE-induced intracellular calcium mobilization at up to 10 uM; format: functional, cell-based; in short: as §1
Mu-type opioid receptor [13] = biological target: T8, Mu-type opioid receptor; test: Antagonist activity at human recombinant mu opioid receptor expressed in CHO cells coexpressing alphaqi5 assessed as inhibition of dermorphin-induced intracellular calcium mobilization at up to 10 uM; format: functional, cell-based; in short: as §2

In the case of `CSCC[C@H](NC(=O)CNC(=O)[C@@H](NC(=O)CNC(=O)[C@@H](NC(=O)[C@H](NC(=O)[C@H](CC(N)=O)NC(=O)[C@H](CCCNC(=N)N)NC(=O)[C@H](Cc1ccccc1)NC(=O)[C@@H](N)CO)C(C)(C)C)C(C)C)[C@@H](C)O)C(=O)N[C@@H](CCCCN)C(=O)N[C@@H](CCCCN)C(=O)N[C@H](C(=O)N[C@@H](CO)C(=O)N[C@@H](Cc1ccccc1)C(=O)N[C@@H](CCC(N)=O)C(=O)N[C@@H](CCCNC(=N)N)C(=O)N[C@@H](C)C(=O)N[C@@H](CCCCN)C(=O)N[C@@H](CO)C(=O)O)[C@@H](C)O` (H-SFRN[dTle]VGTGMKKTSFQRAKS-OH), the EC50 (Nociceptin receptor) is reported as 0.282 nM, the Emax [1] is reported as 445% and the Activity [2] is reported as “Dose-dependent effect”. The EC50 [3] was 1.95 nM, the Emax [4] was “inactive” and the EC50 (Urotensin-2 receptor) was 3.47 nM. The Emax [5] was 115%, the EC50 [6] was 2.34 nM and the EC50 [7] was 31600 nM. For the same compound, the EC50 (B2 bradykinin receptor) was 0.0339 nM, the Emax [8] was < 50% and the EC50 (Mu-type opioid receptor [9]) was 11 nM. For the same compound, the pKb [10] was 7.06, the Emax [11] was 139% and the EC50 (Substance-P receptor) was 0.049 nM. For the same compound, the Emax [12] was 177% and the Emax (Mu-type opioid receptor [13]) was 186%.
